According to PubChem BioAssay AID449755 (Broad Institute, 2010):
Results filed as inconclusive are left out. The source made the active and inactive calls.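 Rule for the calls: active = compounds raising caspase signal whose fitted AC50 is at most ten times the top tested dose; inconclusive = flat fit with 30 to 70% activity, or failed fit; inactive = the rest.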

System: HMC 1-8 low-A1 cells, caspase-3/7 luminescence, 3 h
Test: caspase activation in low-A1 HMC 1-8 cells, dose response, counter-screen for A1 inhibitor project, cell-based, caspase luminescence (AID 449755)
Method in brief: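 Material: HMC 1-8 human cancer cells with low A1 expression / Amount: 2500 cells/well / Medium: RPMI-1640, 10% FBS / Dosing: compound delivered by pin transfer / Times: compound 3 h at 37 °C, detection 1 h RT / Detection: caspase-3/7 DEVD luminescence / Evaluation: caspase activation as non-A1 counterscreen signal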

SMILES: CCOc1ccc(NCc2cccn2-c2nnc(N3CCC(C(=O)NCCCN4CC(C)CC(C)C4)CC3)s2)cc1 (stereo not drawn)
- AC50: > 35 µM (inactive)

SMILES: Cc1ccc(CS(=O)(=O)c2ncc(Cl)c(C(=O)Nc3nnc(C(C)C)s3)n2)cc1
- AC50: > 35 µM (inactive)

SMILES: CCOC(=O)C1=C(c2ccccc2)O/C(=C(/C#N)C(F)(F)F)S1
- AC50: > 35 µM (inactive)

SMILES: CC(=O)Nc1sc(N/N=C\c2cccc(Cl)c2)nc1-c1cccs1
- AC50: > 35 µM (inactive)

SMILES: Cc1ccc(Sc2c([N+](=O)[O-])c(=O)n(C)c3ccccc23)cc1
- AC50: > 35 µM (inactive)

SMILES: Cc1ccc(C(=O)COC(=O)c2ccc3c(c2)C(=O)N(c2cccc4ncccc24)C3=O)cc1
- AC50: 24.3 µM

SMILES: Cc1cccc(Nc2nc(N)c([N+](=O)[O-])c(N3CCCC(C)C3)n2)c1 (stereo not drawn)
- AC50: > 35 µM (inactive)

SMILES: CCc1nnc(NC(=O)c2nc(S(=O)(=O)Cc3ccccc3)ncc2Cl)s1
- AC50: > 35 µM (inactive)

SMILES: O=C(CCl)N=c1sccn1Cc1ccccc1Cl
- AC50: > 35 µM (inactive)

SMILES: COc1ccc(-c2ccc3c(c2)S(=O)(=O)c2cccc(C(=O)NCCOc4ccccc4)c2C3=O)cc1OC
- AC50: > 35 µM (inactive)

SMILES: CCN(C(=O)CCN1C(=O)c2ccccc2S1(=O)=O)c1ccccc1
- AC50: > 35 µM (inactive)

SMILES: C=C1/C=C(\C)[C@](C)(O)C[C@H](O)CC(=O)[C@H](O)[C@@H](O)[C@H](C)C[C@H](C)OC(=O)/C(C)=C/CC/C=C/[C@@H]2O[C@H]2C[C@H](C)C1
- AC50: > 35 µM (inactive)

SMILES: Cc1cccc(C)c1NC(=O)C(Cl)C(=O)c1ccccc1 (stereo not drawn)
- AC50: > 35 µM (inactive)

SMILES: Cc1ccc(S(=O)(=O)c2nnn3c2nc(Nc2cccc(C)c2)c2ccccc23)cc1
- AC50: > 35 µM (inactive)

SMILES: O=C(COc1ccccc1[N+](=O)[O-])Nc1ccc(NC(=O)c2cc3ccccc3o2)cc1
- AC50: 9.07 µM

SMILES: CCc1nnc(NC(=O)CSc2nc(-c3ccccc3)cc(-c3ccc(F)cc3)c2C#N)s1
- AC50: > 35 µM (inactive)

SMILES: CN1C2CCC1/C(=C/c1ccccn1)C(=O)/C2=C\c1ccccn1
- AC50: > 35 µM (inactive)

SMILES: COc1ccc(OC[C@@H](O)CNC(=O)c2cccc3c2C(=O)c2ccc(-c4ccc(F)cc4OCc4ccccc4)cc2S3(=O)=O)cc1
- AC50: > 35 µM (inactive)

SMILES: Cc1ccc(NC(=O)CSc2nc3nc(C)c(Br)cc3[nH]2)cc1F
- AC50: > 35 µM (inactive)

SMILES: CC(C)N=c1scc(-c2ccco2)n1/N=C/c1ccc(O)c(O)c1
- AC50: > 35 µM (inactive)

SMILES: CC(C)Cn1c(O)c(/C=C2\C=NN=C2c2ccccc2)sc1=S
- AC50: > 35 µM (inactive)

SMILES: CCc1ccc(NC(=O)c2nc(S(=O)(=O)Cc3ccccc3)ncc2Cl)cc1
- AC50: > 35 µM (inactive)

SMILES: CC1=NNC(=O)/C1=C\c1cn(-c2ccccc2)nc1-c1cccs1
- AC50: > 35 µM (inactive)

SMILES: CC1=NNC(=O)/C1=C\c1cn(-c2ccccc2)nc1-c1ccccc1
- AC50: > 35 µM (inactive)

SMILES: Oc1ccc(/C=N/N2CCN(C3c4ccccc4-c4ccccc43)CC2)cc1O
- AC50: > 35 µM (inactive)

SMILES: COc1ccc(Oc2cc(NC(=O)c3nn(C)cc3[N+](=O)[O-])cc([N+](=O)[O-])c2)cc1
- AC50: > 35 µM (inactive)

SMILES: c1ccc(-c2sc3ccccc3c2-c2ccc(OCCN3CCCC3)cc2)cc1
- AC50: > 35 µM (inactive)

SMILES: Cc1ccc(C(=O)/C=C\C(=O)c2ccc(C)cc2)cc1
- AC50: > 35 µM (inactive)

SMILES: CSC[C@@H]1NC(=S)N(c2ccc(C)cc2)C1=O
- AC50: > 35 µM (inactive)

SMILES: COc1ccc(OC)c(NC(=O)c2cc(-c3cc(C)ccc3O)n[nH]2)c1
- AC50: > 35 µM (inactive)

SMILES: CC(C)(C)C1CCc2onc(C(=O)Nc3cccc(O)c3)c2C1 (stereo not drawn)
- AC50: > 35 µM (inactive)

SMILES: C=CC(=O)Nc1ccc(CN2C(=O)N(c3c(Cl)c(OC)cc(OC)c3Cl)Cc3cnc(NCCCCN(CC)CC)nc32)cc1
- AC50: > 35 µM (inactive)

SMILES: COc1ccc(C=C2C=C(C(C)(C)C)C(=O)C(C(C)(C)C)=C2)cc1OC
- AC50: 5.9 µM
